Results reported in ChEMBL document CHEMBL4339228, “Identification of Isoform 2 Acid-Sensing Ion Channel Inhibitors as Tool Compounds for Target Validation Studies in CNS” (ACS Med Chem Lett, 2019).
pIC50: −log10 of the molar value. ≈ marks a conversion by molar mass, not a printed value.

Assays:
[1] = target: T1, Acid-sensing ion channel 2 (Mus musculus, UniProt Q925H0); test: Inhibition of pH 5.5-stimulated mouse ASIC2a homomer expressed in CHOK1 cells assessed as reduction in channel activation by VSD fluorescence assay; type: cell-based
T1 sequence (Q925H0 whole entry): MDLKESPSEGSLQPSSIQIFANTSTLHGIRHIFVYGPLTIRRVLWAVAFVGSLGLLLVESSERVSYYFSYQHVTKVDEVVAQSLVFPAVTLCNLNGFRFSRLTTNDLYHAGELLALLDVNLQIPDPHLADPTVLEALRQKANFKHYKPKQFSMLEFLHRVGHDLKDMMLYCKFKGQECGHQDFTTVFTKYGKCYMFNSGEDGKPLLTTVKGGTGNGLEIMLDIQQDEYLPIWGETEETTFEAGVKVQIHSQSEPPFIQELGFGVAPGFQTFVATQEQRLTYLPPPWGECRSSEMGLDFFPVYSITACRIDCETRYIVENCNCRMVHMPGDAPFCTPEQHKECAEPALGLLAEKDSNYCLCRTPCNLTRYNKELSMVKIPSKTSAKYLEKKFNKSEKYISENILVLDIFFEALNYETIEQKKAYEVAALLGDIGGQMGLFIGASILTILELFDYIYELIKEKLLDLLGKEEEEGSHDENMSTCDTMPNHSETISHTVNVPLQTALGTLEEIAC

[2] = target: T2, Acid-sensing ion channel 1 (Mus musculus, UniProt Q6NXK8); test: Inhibition of pH 6.6-stimulated mouse ASIC1a homomer expressed in CHOK1 cells assessed as reduction in channel activation by VSD fluorescence assay; type: cell-based
T2 sequence (Q6NXK8 whole entry): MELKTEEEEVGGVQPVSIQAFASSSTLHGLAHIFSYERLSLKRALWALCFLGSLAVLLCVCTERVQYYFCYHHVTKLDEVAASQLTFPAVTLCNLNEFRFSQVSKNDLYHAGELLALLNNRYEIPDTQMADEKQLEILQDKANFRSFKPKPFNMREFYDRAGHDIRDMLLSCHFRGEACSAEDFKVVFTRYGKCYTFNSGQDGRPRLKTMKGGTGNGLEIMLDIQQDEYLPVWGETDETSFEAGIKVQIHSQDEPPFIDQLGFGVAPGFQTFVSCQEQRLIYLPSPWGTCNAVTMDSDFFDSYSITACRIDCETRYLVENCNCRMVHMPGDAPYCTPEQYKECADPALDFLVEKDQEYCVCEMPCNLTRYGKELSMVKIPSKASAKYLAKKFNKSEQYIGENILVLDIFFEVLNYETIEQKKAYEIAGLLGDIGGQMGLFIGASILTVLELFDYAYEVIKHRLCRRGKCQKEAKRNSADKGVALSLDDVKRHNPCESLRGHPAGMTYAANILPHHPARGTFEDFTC

[3] = target: T3, Acid-sensing ion channel 1/2 (Mus musculus, UniProt Q6NXK8+Q925H0); test: Inhibition of pH 6.25-stimulated mouse ASIC1a/2a […] expressed in CHOK1 cells assessed as reduction in channel activation by VSD fluorescence assay; type: cell-based
T3 sequence (Q6NXK8 whole entry): T2 sequence (Q6NXK8 whole entry)
T3 sequence (Q925H0 whole entry): T1 sequence (Q925H0 whole entry)

Cytochrome P450 1A2 = target: T4, Cytochrome P450 1A2 (Homo sapiens, UniProt P05177); test: Inhibition of CYP1A2 (unknown origin) using pro-luciferin substrates in presence of NADPH by firefly luciferase reporter gene based P450-Glo assay; type: ADME
T4 sequence (P05177 whole entry): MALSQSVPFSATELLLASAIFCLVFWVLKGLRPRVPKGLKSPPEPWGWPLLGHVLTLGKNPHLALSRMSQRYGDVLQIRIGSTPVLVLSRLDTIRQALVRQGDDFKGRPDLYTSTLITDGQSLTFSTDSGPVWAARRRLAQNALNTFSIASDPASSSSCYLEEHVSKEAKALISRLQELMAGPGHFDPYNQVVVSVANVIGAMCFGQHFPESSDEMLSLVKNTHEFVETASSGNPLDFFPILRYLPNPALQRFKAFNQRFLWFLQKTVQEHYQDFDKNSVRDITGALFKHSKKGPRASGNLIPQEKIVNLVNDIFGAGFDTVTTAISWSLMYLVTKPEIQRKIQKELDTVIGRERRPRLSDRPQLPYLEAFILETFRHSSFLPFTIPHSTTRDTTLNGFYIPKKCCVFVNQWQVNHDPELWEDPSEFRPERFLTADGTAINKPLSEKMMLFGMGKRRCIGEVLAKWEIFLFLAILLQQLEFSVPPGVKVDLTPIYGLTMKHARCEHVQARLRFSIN

albumin = albumin (Homo sapiens, UniProt P02768); test: Binding affinity to human serum albumin by NMR-based analysis; type: ADME; settings: read-out: PPB (converted)
[4] = target: Voltage-gated inwardly rectifying potassium channel KCNH2 (Homo sapiens, UniProt Q12809); test: Inhibition of human ERG incubated for 4 hrs by fluorescence polarization assay
Procedure, shortened: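 Human ERG inhibition measured at concentrations up to 30 μM.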

[5] = Kinetic solubility of the compound at pH 7.4; type: physicochemical; settings: buffer, read-out: Kinetic_solubility
[6] = Clearance in NMRI mouse at 1 mg/kg, iv by LC-MS/MS analysis; type: ADME, organism-based; settings: in vivo
[7] = Ratio of drug level in brain to plasma of NMRI mouse at 1 mg/kg, iv measured after 2 to 8 hrs post dose; type: ADME, organism-based; settings: read-out: BPR
[8] = Volume of distribution in NMRI mouse at 1 mg/kg, iv by LC-MS/MS analysis; type: ADME, organism-based; settings: in vivo
[9] = Oral bioavailability in NMRI mouse at 3 mg/kg by LC-MS/MS analysis; type: ADME, organism-based; settings: in vivo
[10] = Cmax in NMRI mouse at 3 mg/kg, po by LC-MS/MS analysis; type: ADME, organism-based; set-up: dose 3 mg/kg, route oral; settings: in vivo

Sequence of Voltage-gated inwardly rectifying potassium channel KCNH2 (Q12809 whole entry): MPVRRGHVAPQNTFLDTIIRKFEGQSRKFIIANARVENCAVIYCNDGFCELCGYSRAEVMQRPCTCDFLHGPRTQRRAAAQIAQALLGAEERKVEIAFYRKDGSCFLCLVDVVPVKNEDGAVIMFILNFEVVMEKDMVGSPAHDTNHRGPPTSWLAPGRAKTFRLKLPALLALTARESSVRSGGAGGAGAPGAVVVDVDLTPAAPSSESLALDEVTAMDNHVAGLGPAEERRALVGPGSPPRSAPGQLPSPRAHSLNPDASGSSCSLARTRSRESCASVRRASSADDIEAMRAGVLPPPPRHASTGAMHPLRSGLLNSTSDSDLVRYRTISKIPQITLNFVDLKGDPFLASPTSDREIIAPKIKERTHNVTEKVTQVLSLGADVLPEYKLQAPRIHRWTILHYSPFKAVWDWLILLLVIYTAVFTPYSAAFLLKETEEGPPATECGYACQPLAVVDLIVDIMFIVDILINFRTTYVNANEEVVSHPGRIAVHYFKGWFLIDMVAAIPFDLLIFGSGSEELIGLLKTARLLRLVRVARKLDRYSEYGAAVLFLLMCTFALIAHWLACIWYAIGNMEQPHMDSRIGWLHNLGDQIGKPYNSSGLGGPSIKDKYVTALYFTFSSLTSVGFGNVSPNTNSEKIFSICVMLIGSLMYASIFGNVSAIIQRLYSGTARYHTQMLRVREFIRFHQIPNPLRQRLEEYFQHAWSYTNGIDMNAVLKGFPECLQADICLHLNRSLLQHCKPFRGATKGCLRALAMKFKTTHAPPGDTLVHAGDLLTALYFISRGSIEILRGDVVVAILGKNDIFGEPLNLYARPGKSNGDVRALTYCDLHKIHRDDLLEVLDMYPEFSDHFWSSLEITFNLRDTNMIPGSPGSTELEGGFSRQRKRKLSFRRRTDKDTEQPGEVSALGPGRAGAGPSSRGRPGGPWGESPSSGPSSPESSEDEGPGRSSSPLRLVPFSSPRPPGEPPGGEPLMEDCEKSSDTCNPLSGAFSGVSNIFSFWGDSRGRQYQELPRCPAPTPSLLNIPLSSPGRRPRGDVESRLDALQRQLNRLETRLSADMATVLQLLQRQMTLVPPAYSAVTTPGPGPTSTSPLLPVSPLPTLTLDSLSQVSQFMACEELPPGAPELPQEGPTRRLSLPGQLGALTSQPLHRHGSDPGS
Sequence of albumin (P02768 whole entry): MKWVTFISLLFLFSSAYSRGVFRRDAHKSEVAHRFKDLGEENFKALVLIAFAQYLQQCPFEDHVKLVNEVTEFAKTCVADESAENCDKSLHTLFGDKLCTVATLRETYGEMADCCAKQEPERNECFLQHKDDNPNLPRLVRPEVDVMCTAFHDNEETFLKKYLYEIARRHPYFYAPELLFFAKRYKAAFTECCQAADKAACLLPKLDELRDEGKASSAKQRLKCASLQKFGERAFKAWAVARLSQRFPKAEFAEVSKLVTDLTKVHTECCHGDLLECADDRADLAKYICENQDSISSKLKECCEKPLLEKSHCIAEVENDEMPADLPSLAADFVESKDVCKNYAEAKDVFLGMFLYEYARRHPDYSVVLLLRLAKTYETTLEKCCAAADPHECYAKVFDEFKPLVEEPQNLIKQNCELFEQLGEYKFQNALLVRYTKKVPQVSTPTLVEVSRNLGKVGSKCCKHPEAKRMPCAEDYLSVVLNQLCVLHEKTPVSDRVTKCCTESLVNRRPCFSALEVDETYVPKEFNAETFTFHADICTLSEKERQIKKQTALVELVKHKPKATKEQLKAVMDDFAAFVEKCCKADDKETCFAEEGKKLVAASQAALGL

Row | pIC50 [1] | pIC50 [2] | IC50 [3] [µM] | Structure (SMILES) | other results
1 | < 4.52 | < 4.52 | > 30 | Cc1nn(-c2ccc(CN)cc2)c(C)c1-c1ccc(Cl)cc1 | 
2 | < 4.52 | < 4.52 | > 30 | Cc1nn(-c2ncnc3c2CNC3)c(C)c1-c1cccc(F)c1 | 
3 | 3.77 | 4.24 | 45.2 | N=C(N)c1ccc(/N=N/Nc2ccc(C(=N)N)cc2)cc1 [DIMINAZENE] | 
4 | 5.06 | < 4.52 | > 30 | Cc1ccc(-c2c(C)nn(-c3ccc(CN)cc3)c2C)cc1 | 
5 | 5.09 | < 4.52 | > 30 | Cc1nn(-c2ccc3c(c2)CNC3)c(C)c1-c1ccc(F)cc1 | pIC50 (Cytochrome P450 1A2): 6.70; fraction unbound (albumin): 0.05; pIC50 [4]: < 4.52; solubility kinetic [5]: 56 µg/mL (≈ 182 µM)
6 | 4.81 | < 4.52 | > 30 | Cc1nn(-c2cccc(CN)c2)c(C)c1-c1ccc(F)cc1 | 
7 | < 4.52 | < 4.52 | > 30 | Cc1ccc(-c2c(C)nn(-c3ccc(CN)cc3)c2C)cc1F | 
8 | < 4.52 | < 4.52 | > 30 | Cc1nn(-c2ccc3c(c2)NCC3)c(C)c1-c1ccc(F)cc1 | 
9 | < 4.52 | < 4.52 | > 30 | Cc1nn(-c2ccc(CN)nc2)c(C)c1-c1ccc(F)cc1 | 
10 | < 4.52 | < 4.52 | > 30 | Cc1nn(-c2ccc(CN)cc2)c(C)c1-c1ccc(CN)cc1 | 
11 | 4.93 | < 4.52 | > 30 | Cc1nn(-c2ccc(CCN)cc2)c(C)c1-c1ccc(F)cc1 | 
12 | < 4.52 | < 4.52 | > 30 | Cc1nn(-c2ccc3c(c2)NCC3)c(C)c1-c1cccc(F)c1 | 
13 | < 4.52 | < 4.52 | > 30 | Cc1nn(-c2ncnc3c2CN(C)C3)c(C)c1-c1cccc(F)c1 | 
14 | 4.77 | < 4.52 | > 30 | Cc1nn(-c2ncnc3c2CNC3)c(C)c1-c1ccc(F)cc1 | clearance [6]: 34 mL/min/kg; Kp [7]: 1.3; Vd [8]: 1.4 L/kg; pIC50 (Cytochrome P450 1A2): 6.10; bioavailability [9]: 100%; fraction unbound (albumin): 0.06; pIC50 [4]: < 4.52; Cmax [10]: 2600 nM; solubility kinetic [5]: 32 µg/mL (≈ 103 µM)
15 | < 4.52 | < 4.52 | > 30 | Cc1nn(-c2ccc(C#N)cc2)c(C)c1-c1ccc(F)cc1 | 
16 | < 4.52 | < 4.52 | > 30 | Cc1nn(-c2ccc(CN)cc2)c(C)c1-c1ccc(C(F)(F)F)cc1 | 
17 | 5.06 | < 4.52 | > 30 | Cc1nn(-c2ccc(C(C)N)cc2)c(C)c1-c1ccc(F)cc1 (configuration not stated) | 
18 | 4.77 | < 4.52 | > 30 | Cc1nn(Cc2ccc(CN)cc2)c(C)c1-c1ccc(F)cc1 | 
19 | 5.37 | < 4.52 | > 30 | Cc1nn(-c2ccc(CN)cc2)c(C)c1-c1cccc(F)c1 | 
20 | 5.21 | < 4.52 | 8.5 | Cc1nn(-c2ccc(CN)cn2)c(C)c1-c1ccc(F)cc1 | 
21 | < 4.52 | < 4.52 | > 30 | NCc1ccc(-n2cc(-c3ccc(F)cc3)cn2)cc1 | 
22 | 4.79 | < 4.52 | > 30 | COc1ccc(-c2c(C)nn(-c3ccc(CN)cc3)c2C)cc1 | 
23 | 5.00 | < 4.52 | 11.3 | Cc1nn(-c2ccc3c(c2)CNC3)c(C)c1-c1cccc(F)c1 | 
24 | < 4.52 | < 4.52 | > 30 | Cc1ccc(-c2c(C)nn(-c3ccc(CN)cc3)c2C)cn1 | 
25 | 4.72 | < 4.52 | 10.9 | Cc1nn(-c2ccc(CN)cc2)c(C)c1-c1ccc(F)cc1 | clearance [6]: 224 mL/min/kg; Kp [7]: 61; Vd [8]: 50.9 L/kg; pIC50 (Cytochrome P450 1A2): 6.40; bioavailability [9]: 60%; fraction unbound (albumin): 0.07; pIC50 [4]: < 4.52; Cmax [10]: 90 nM; solubility kinetic [5]: 73 µg/mL (≈ 247 µM)
